≈ marks a conversion by molar mass, not a printed value.
How the values were obtained:
[1] = system: Proteus vulgaris; experiment: Antibacterial activity against Proteus vulgaris at 100 ug/disc after 24 hrs by disc diffusion method; assay type: functional; conditions: read-out: DIZ
Method in brief: (§1)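 Paper disc diffusion on autoclaved Mueller-Hinton agar poured 5 mm deep. Agar was swab-inoculated with 10⁵ CFU/mL suspension (0.5 McFarland). Discs 6.25 mm across were soaked in compound solution in DMSO (3.12–100 µg/mL) and plates incubated 24 h at (37 ± 1) °C. Read-out was inhibition zone (mm). DMSO control disc; ciprofloxacin or ketoconazole reference, 100 µg/disc. Mean of three independent experiments.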

[2] = system: Shigella flexneri; experiment: Antibacterial activity against Shigella flexneri at 100 ug/disc after 24 hrs by disc diffusion method; assay type: functional; conditions: read-out: DIZ; method in brief: as §1
[3] = system: Staphylococcus aureus; experiment: Antibacterial activity against Staphylococcus aureus after 24 hrs by agar streak dilution method; assay type: functional
Method in brief: (§2)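 MIC by agar streak dilution. Graded amounts of DMSO stock (100 μg/mL) were mixed into molten sterile nutrient agar and poured 4–5 mm deep. Serial concentrations spanned 3.12–100 µg/mL. Plates were inoculated with about 10⁵ CFU/mL of bacterial suspension and incubated at (37 ± 1) °C for 24 h. Each value is the mean of three independent experiments.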

[4] = system: Bacillus cereus; experiment: Antibacterial activity against Bacillus cereus after 24 hrs by agar streak dilution method; assay type: functional; method in brief: as §2
[5] = system: Escherichia coli; experiment: Antibacterial activity against Escherichia coli after 24 hrs by agar streak dilution method; assay type: functional; method in brief: as §2
[6] = system: Pseudomonas aeruginosa; experiment: Antibacterial activity against Pseudomonas aeruginosa […] after 24 hrs by agar streak dilution method; assay type: functional
[7] = system: Klebsiella pneumoniae; experiment: Antibacterial activity against Klebsiella pneumoniae […] after 24 hrs by agar streak dilution method; assay type: functional
[8] = system: Salmonella typhi; experiment: Antibacterial activity against Salmonella Typhi after 24 hrs by agar streak dilution method; assay type: functional, Salmonella enterica subsp. enterica serovar Typhi; conditions: Salmonella enterica
Method in brief: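 Agar streak dilution: DMSO stock (100 µg/mL) graded into molten sterile nutrient agar, poured 4–5 mm deep and solidified. Plates carry serial dilutions spanning 3.12–100 µg/mL. Applied ~10⁵ CFU/mL suspension, then incubated 24 h at (37 ± 1) °C. MIC read as the lowest inhibitory concentration; each value is the mean of three independent experiments.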

[9] = system: Proteus vulgaris; experiment: Antibacterial activity against Proteus vulgaris after 24 hrs by agar streak dilution method; assay type: functional; method in brief: as §2
[10] = system: Shigella flexneri; experiment: Antibacterial activity against Shigella flexneri after 24 hrs by agar streak dilution method; assay type: functional; method in brief: as §2
[11] = system: Aspergillus niger; experiment: Antifungal activity against Aspergillus niger after 48 hrs by agar streak dilution method; assay type: functional
Method in brief: (§3)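 Fungal MIC by agar streak dilution on Sabouraud dextrose agar, poured 4–5 mm deep. Compound from a DMSO stock (100 μg/mL) was incorporated at serial concentrations of 3.12–100 µg/mL. Plates were inoculated with about 10⁵ CFU/mL of suspension and incubated at (37 ± 1) °C for 48 h. Each value is the mean of three independent experiments.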

[12] = system: Aspergillus fumigatus; experiment: Antifungal activity against Aspergillus fumigatus after 48 hrs by agar streak dilution method; assay type: functional; method in brief: as §3
[13] = system: Aspergillus clavatus; experiment: Antifungal activity against Aspergillus clavatus after 48 hrs by agar streak dilution method; assay type: functional; method in brief: as §3
[14] = system: Candida albicans; experiment: Antifungal activity against Candida albicans after 48 hrs by agar streak dilution method; assay type: functional; method in brief: as §3
[15] = system: Aspergillus niger; experiment: Antifungal activity against Aspergillus niger at 100 ug/disc after 24 hrs by disc diffusion method; assay type: functional; conditions: read-out: DIZ; method in brief: as §1
[16] = system: Aspergillus fumigatus; experiment: Antifungal activity against Aspergillus fumigatus at 100 ug/disc after 24 hrs by disc diffusion method; assay type: functional; conditions: read-out: DIZ; method in brief: as §1
[17] = system: Aspergillus clavatus; experiment: Antifungal activity against Aspergillus clavatus at 100 ug/disc after 24 hrs by disc diffusion method; assay type: functional; conditions: read-out: DIZ; method in brief: as §1
[18] = system: Candida albicans; experiment: Antifungal activity against Candida albicans at 100 ug/disc after 24 hrs by disc diffusion method; assay type: functional; conditions: read-out: DIZ; method in brief: as §1
[19] = system: Staphylococcus aureus; experiment: Antibacterial activity against Staphylococcus aureus at 100 ug/disc after 24 hrs by disc diffusion method; assay type: functional; conditions: read-out: DIZ; method in brief: as §1
[20] = system: Bacillus cereus; experiment: Antibacterial activity against Bacillus cereus at 100 ug/disc after 24 hrs by disc diffusion method; assay type: functional; conditions: read-out: DIZ; method in brief: as §1
[21] = system: Escherichia coli; experiment: Antibacterial activity against Escherichia coli at 100 ug/disc after 24 hrs by disc diffusion method; assay type: functional; conditions: read-out: DIZ; method in brief: as §1
[22] = system: Pseudomonas aeruginosa; experiment: Antibacterial activity against Pseudomonas aeruginosa at 100 ug/disc after 24 hrs by disc diffusion method; assay type: functional; conditions: read-out: DIZ; method in brief: as §1
[23] = system: Klebsiella pneumoniae; experiment: Antibacterial activity against Klebsiella pneumoniae at 100 ug/disc after 24 hrs by disc diffusion method; assay type: functional; conditions: read-out: DIZ; method in brief: as §1
[24] = system: Salmonella typhi; experiment: Antibacterial activity against Salmonella Typhi at 100 ug/disc after 24 hrs by disc diffusion method; assay type: functional, Salmonella enterica subsp. enterica serovar Typhi; conditions: Salmonella enterica, read-out: DIZ
Method in brief: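 Paper disc diffusion on Mueller-Hinton agar poured 5 mm deep; 10⁵ CFU/mL suspension (0.5 McFarland) swabbed over surface. 6.25 mm filter paper discs soaked in compound in DMSO, incubated 24 h at (37 ± 1) °C; inhibition zone diameter in mm. DMSO disc as blank; ciprofloxacin 100 µg/disc as reference. Mean of three independent experiments.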

Row | SMILES | zone of inhibition at 100 µg/disc [1] [mm] | zone of inhibition at 100 µg/disc [2] [mm] | MIC [3] [µg/mL] | MIC [4] [µg/mL] | MIC [5] [µg/mL] | MIC [6] [µg/mL] | MIC [7] [µg/mL] | MIC [8] [µg/mL] | MIC [9] [µg/mL] | MIC [10] [µg/mL] | MIC [11] [µg/mL] | MIC [12] [µg/mL] | MIC [13] [µg/mL] | MIC [14] [µg/mL] | zone of inhibition at 100 µg/disc [15] [mm] | zone of inhibition at 100 µg/disc [16] [mm] | zone of inhibition at 100 µg/disc [17] [mm] | zone of inhibition at 100 µg/disc [18] [mm] | zone of inhibition at 100 µg/disc [19] [mm] | zone of inhibition at 100 µg/disc [20] [mm] | further results
1 | CCN1CCN(CC2SC(c3ccc([N+](=O)[O-])cc3)N(c3ccc(Nc4nc(Oc5cc(=O)n(C)c6ccccc56)nc(N(C)C)n4)cc3)C2=O)CC1 (stereo unspecified) | 25 | 22 | 50 (≈ 67.9 µM) | 50 (≈ 67.9 µM) | 100 (≈ 136 µM) | 100 (≈ 136 µM) | 50 (≈ 67.9 µM) | 100 (≈ 136 µM) | 50 (≈ 67.9 µM) | 50 (≈ 67.9 µM) | 50 (≈ 67.9 µM) | 100 (≈ 136 µM) | 100 (≈ 136 µM) | 100 (≈ 136 µM) | 23 | 20 | 21 | 17 | 22 | 22 | zone of inhibition at 100 µg/disc [21]: 24 mm; zone of inhibition at 100 µg/disc [22]: 18 mm; zone of inhibition at 100 µg/disc [23]: 23 mm; zone of inhibition at 100 µg/disc [24]: 22 mm
2 | CCN1CCN(CC2SC(c3ccccc3[N+](=O)[O-])N(c3ccc(Nc4nc(Oc5cc(=O)n(C)c6ccccc56)nc(N(C)C)n4)cc3)C2=O)CC1 (stereo unspecified) | 17 | 14 | 100 (≈ 136 µM) | 50 (≈ 67.9 µM) | 100 (≈ 136 µM) | 100 (≈ 136 µM) | 100 (≈ 136 µM) | 100 (≈ 136 µM) | 100 (≈ 136 µM) | 100 (≈ 136 µM) | 100 (≈ 136 µM) | 100 (≈ 136 µM) | 100 (≈ 136 µM) | 100 (≈ 136 µM) | < 10 | 13 | 15 | 19 | 13 | 17 | zone of inhibition at 100 µg/disc [21]: 14 mm; zone of inhibition at 100 µg/disc [22]: 16 mm; zone of inhibition at 100 µg/disc [23]: 15 mm; zone of inhibition at 100 µg/disc [24]: 15 mm
3 | CCN1CCN(CC2SC(c3ccc(O)cc3)N(c3ccc(Nc4nc(Oc5cc(=O)n(C)c6ccccc56)nc(N(C)C)n4)cc3)C2=O)CC1 (stereo unspecified) | 16 | 13 | 25 (≈ 35.3 µM) | 50 (≈ 70.6 µM) | 50 (≈ 70.6 µM) | 100 (≈ 141 µM) | 50 (≈ 70.6 µM) | 50 (≈ 70.6 µM) | 100 (≈ 141 µM) | 100 (≈ 141 µM) | 100 (≈ 141 µM) | 50 (≈ 70.6 µM) | 100 (≈ 141 µM) | 100 (≈ 141 µM) | 18 | 21 | 21 | 19 | 23 | 20 | zone of inhibition at 100 µg/disc [21]: 16 mm; zone of inhibition at 100 µg/disc [22]: 14 mm; zone of inhibition at 100 µg/disc [23]: 19 mm; zone of inhibition at 100 µg/disc [24]: 17 mm
4 | CCN1CCN(CC2SC(c3ccc(Br)cc3)N(c3ccc(Nc4nc(Oc5cc(=O)n(C)c6ccccc56)nc(N(C)C)n4)cc3)C2=O)CC1 (stereo unspecified) | 17 | 15 | 100 (≈ 130 µM) | 100 (≈ 130 µM) | 100 (≈ 130 µM) | 100 (≈ 130 µM) | 100 (≈ 130 µM) | 100 (≈ 130 µM) | 100 (≈ 130 µM) | 100 (≈ 130 µM) | 100 (≈ 130 µM) | 100 (≈ 130 µM) | 100 (≈ 130 µM) | 100 (≈ 130 µM) | 14 | 14 | 16 | 12 | 15 | 18 | zone of inhibition at 100 µg/disc [21]: 19 mm; zone of inhibition at 100 µg/disc [22]: 16 mm; zone of inhibition at 100 µg/disc [23]: 19 mm; zone of inhibition at 100 µg/disc [24]: 17 mm

Reference: ChEMBL document CHEMBL1933017, “Synthesis and biological evaluation of some thiazolidinones as antimicrobial agents” (2012)
